From ChEMBL document CHEMBL1124043, “Pyrido[2,1-b]quinazolinecarboxamide derivatives as platelet activating factor antagonists” (J Med Chem, 1988)

Legend:
[1] = system: Platelet-activating factor receptor (Canis familiaris); experiment: Percent inhibition of binding of platelet activating factor (PAF) to dog platelets using [3H]PAF as radioligand at a concentration of 1 uM; conditions: Canis lupus familiaris
[2] = species: Canis familiaris; experiment: Relative rate of hydrolysis in dog whole liver homogenates; assay type: ADME, Canis lupus familiaris
Summary of the method: (§1)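 Whole liver homogenate, equivalent to 21 mg fresh liver, in 40 mM potassium phosphate pH 7.4 with 0.4 mM substrate, final volume 1.0 mL. Incubated 10 min at 37 °C, then quenched with acetonitrile-methanol (9:1). Amine product measured in the supernatant by HPLC. Unincubated and no-substrate controls run in parallel. Rate expressed as nmol formed/10 min per 21 mg liver.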

[3] = Relative rate of hydrolysis in squirrel monkey whole liver homogenates; assay type: ADME, tissue-based; conditions: saimiri, tissue homogenate
Summary of the method: as §1

[4] = species: Cavia porcellus; experiment: Relative rate of hydrolysis in guinea pig whole liver homogenates; assay type: ADME
Summary of the method: as §1

inhibition [1] [%]	Relative rate [2]	Relative rate [3]	Relative rate [4]	SMILES
19	–	–	–	CC(C)c1ccc2nc3ccc(C(=O)NCCCCCCCc4cccnc4)cn3c(=O)c2c1
4	–	–	–	Cc1cc2nc3ccc(C(=O)NCCCCc4ccccc4)cn3c(=O)c2cc1C
0	–	–	–	Cc1cc2nc3ccc(C(=O)NCCCCc4ccc[n+](C)c4)cn3c(=O)c2cc1C
–	1.9	0.49	0.35	CC(CCCc1cccnc1)NC(=O)c1ccc2nc3ccc(C(C)C)cc3c(=O)n2c1 (racemic)
7	–	–	–	CC(C)c1ccc2nc3ccc(S(=O)(=O)NCCCCc4cccnc4)cn3c(=O)c2c1
–	< 0.01	< 0.01	0.063	CC(C)c1ccc2nc3ccc(C(=O)N[C@H](C)CCCc4cccnc4)cn3c(=O)c2c1
0	–	–	–	Cc1cc2nc3ccc(C(=O)NCCCCc4cnc[n+](C)c4)cn3c(=O)c2cc1C
9	–	–	–	CC(C)c1ccc2nc3ccc(C(=O)NCCCCCc4cccnc4)cn3c(=O)c2c1

The remaining lines, values behind:

SMILES	inhibition [1] [%]	Relative rate [2]	Relative rate [3]	Relative rate [4]
CC(C)c1ccc2nc3ccc(CCCCCCc4cccnc4)cn3c(=O)c2c1	15	–	–	–
CC(C)c1ccc2nc3ccc(C(=O)N[C@@H](C)CCCc4cccnc4)cn3c(=O)c2c1	–	1.9	0.26	0.5
CC(C)c1ccc2nc3ccc(C(=O)NCCCc4cccnc4)cn3c(=O)c2c1	5	–	–	–
CC(C)c1ccc2nc3ccc(C(=O)NCCCCc4cccnc4)cn3c(=O)c2c1	–	–	–	1
CC(C)c1ccc2nc3ccc(C(=O)NC(C)(C)CCCc4cccnc4)cn3c(=O)c2c1	–	–	–	< 0.01
CC(C)c1ccc2nc3ccc(CNCCCCc4cccnc4)cn3c(=O)c2c1	15	–	–	–
